# Sampled rows, rich in hits. Any-hit rate of the full collection: about 5.7%.
# CSC inhib = cancer stem cell viability inhibitors, primary screen, luminescence; cancer stem cell-like cells viability; inhibition, % at 7.5 µM; 300,000 tested, 1.1% active; AID 2717, 2010; in the data active means inhibition above about 75%; inconclusive means no clear call, values can overlap the other calls; tested in HMLE shEcad cells
# Calb FLC = C. albicans growth inhibition with fluconazole, primary screen, CaCi-2 strain, Alamar Blue fluorescence. C. albicans CaCi-2 (fluconazole-resistant clinical isolate) + fluconazole, 48 h. growth inhibition, % (test concentration not listed). 300,000 tested, 0.57% active. AID 1979, 2009;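 active means growth inhibition above about 58% in most replicates, limit read from the data, passing the limit was not always enough; inconclusive means exactly half the replicates above a set limit; inactive means most replicates below a set limit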;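 further: all wells also contain fluconazole at 8 µg/ml as a sub-toxic cotreatment; 0% = median of DMSO wells and 100% = median of geldanamycin control wells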
# T cruzi repl = inhibitors of intracellular T. cruzi growth, primary screen, luminescence, NIH3T3 host cells; T. cruzi beta-gal in NIH3T3, 90 h; 300,000 tested, 1.4% active; inhibition, % (no concentration beside the values);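 active means mean inhibition across valid replicates above about 55%, limit read from the data; inconclusive means mean below that limit but half or more replicates reach it; inactive means mean below it, under half of replicates reach it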;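 further: signal also drops with host cell toxicity which is not excluded here; 0% = plate median of DMSO wells and 100% = zero luminescence signal; higher percent means less beta-gal luminescence so fewer parasites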
#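 Read-out: Parasite load inhibition, % | Test system: Mouse NIH/3T3 fibroblasts infected with β-gal-expressing T. cruzi Tulahuen C4 | Amount: 5,000 cells/well | Medium: DMEM, 2% fetal bovine serum | Signal: GalScreen β-gal luminescence, detergent lysis, 60 min | Timing: 3 h attach, ≥90 h co-culture | Also added: Tulahuen C4 trypomastigotes, 5000/well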
# Mdm2 MdmX PPI = inhibitors of human Mdm2-MdmX association, primary screen, cell-based, luminescence, split luciferase, SaOS-2, uHTS; Protein Mdm4 (Homo sapiens) + E3 ubiquitin-protein ligase Mdm2 (Homo sapiens), …; SaOS-2 split-luciferase Mdm2/MdmX complementation; inhibition, % at 8 µM; 330,000 tested, 3% active; AID 485346, 2010;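 active means inhibition of at least 50% at 8 µM in the primary screen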
# Target sequence (O15151 whole entry, looked up): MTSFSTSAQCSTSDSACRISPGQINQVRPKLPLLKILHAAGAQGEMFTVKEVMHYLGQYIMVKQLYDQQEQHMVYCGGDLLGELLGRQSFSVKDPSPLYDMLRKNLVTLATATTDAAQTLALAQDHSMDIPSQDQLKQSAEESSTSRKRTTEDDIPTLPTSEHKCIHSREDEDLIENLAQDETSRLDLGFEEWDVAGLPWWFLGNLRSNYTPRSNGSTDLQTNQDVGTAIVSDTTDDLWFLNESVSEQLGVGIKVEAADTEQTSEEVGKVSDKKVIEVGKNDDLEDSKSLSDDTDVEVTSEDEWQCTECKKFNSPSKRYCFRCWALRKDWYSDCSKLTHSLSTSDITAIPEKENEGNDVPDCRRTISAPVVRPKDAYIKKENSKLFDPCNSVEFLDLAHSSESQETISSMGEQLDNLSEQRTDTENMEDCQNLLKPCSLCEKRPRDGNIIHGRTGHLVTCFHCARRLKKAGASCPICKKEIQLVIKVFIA
# Target sequence (Q00987 whole entry, looked up): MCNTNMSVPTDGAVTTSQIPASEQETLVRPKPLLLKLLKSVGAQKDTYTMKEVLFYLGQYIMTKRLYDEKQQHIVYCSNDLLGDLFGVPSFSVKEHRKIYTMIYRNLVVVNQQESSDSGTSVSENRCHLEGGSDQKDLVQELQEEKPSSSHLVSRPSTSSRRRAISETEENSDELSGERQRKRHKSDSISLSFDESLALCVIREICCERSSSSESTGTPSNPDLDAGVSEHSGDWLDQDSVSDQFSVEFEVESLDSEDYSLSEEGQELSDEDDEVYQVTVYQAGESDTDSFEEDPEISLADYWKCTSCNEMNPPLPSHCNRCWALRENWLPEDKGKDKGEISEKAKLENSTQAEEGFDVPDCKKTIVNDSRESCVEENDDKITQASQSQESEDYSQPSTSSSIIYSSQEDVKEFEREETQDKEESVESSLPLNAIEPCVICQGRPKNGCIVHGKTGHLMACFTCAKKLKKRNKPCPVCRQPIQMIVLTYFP
# Beta apoptosis = inhibitors of cytokine-induced beta cell apoptosis, primary screen, luminescence; INS-1E cytokine-induced death, ATP luminescence, 48 h; percent of positive-control rescue, neutral wells zero; protection from apoptosis, % (no concentration beside the values); 300,000 tested, 0.8% active;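 active means Every replicate reaches about 75%, or at least half do and their mean reaches it too, limit read from the data; inconclusive means At least half of replicates reach the limit but their mean does not; inactive means Under half of replicates reach the limit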;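 further: 0% = cytokine-treated negative control wells and 100% = positive control rescue; higher means more ATP so stronger rescue from cytokine killing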
# SKKanGAS inh = S. pyogenes SKKanGAS growth inhibitors in kanamycin, primary screen, streptokinase expression inhibitor project, SKKanGAS strain, BacTiter-Glo luminescence | 6 h | inhibition, % at 7.5 µM | 300,000 tested, 1.3% active | AID 1662, 2009;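 active means mean replicate score, as percent of positive control median, at least 50; inconclusive means mean below 50 but one replicate at or above 50; inactive means mean and every replicate below 50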;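 further: strain carries kanamycin resistance gene driven by streptokinase promoter and grows in 40 µg/ml kanamycin; loss of luminescence reflects streptokinase promoter inhibition or plain growth inhibition; 0% = median of DMSO wells and 100% = positive control at its reference dose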
# Numbers without * were called inactive; ? = inconclusive; nt = not tested or not shown.
SMILES,CSC inhib,Calb FLC,T cruzi repl,Mdm2 MdmX PPI,Beta apoptosis,SKKanGAS inh
NC(=O)C1CCN(C2=C(Cl)C(=O)c3ccccc3C2=O)CC1,85*,4,59*,12,15,-8
NC(=O)CC[C@H](NC(=O)c1ccc(F)cc1)C(=O)OCC(=O)NCc1ccc(F)cc1,-20,4,4,4,nt,-1
CCN(c1ccccc1)S(=O)(=O)c1ccc(C(=O)Nc2nnc(C3CC3)o2)cc1,32,79*,72*,39,3,78*
CS(=O)(=O)c1nc2ccccc2n1Cc1ccccc1,7,11,-13,35,-5,-4
Cc1occc1C(=O)N/N=C/c1ccc2c(c1)OCO2,49,-23,7,-71,76*,34
O=C(COc1ccccc1Cl)Nc1cc(Cl)ccc1Oc1ccccc1,89*,-3,20,-5,6,-8
CCN(c1ccccc1)S(=O)(=O)c1ccc(Cl)c(NC(=O)CN2C(=O)NC3(CCCC3)C2=O)c1,0,96*,28,-3,-2,-9
COc1cc(C2CC(=O)Oc3cc4c(cc32)OCO4)cc(OC)c1OC (configuration not stated),nt,nt,nt,11,nt,nt
CCN1CCN(C(=O)C2CCN(S(=O)(=O)c3ccc(SC)cc3)CC2)CC1,43,9,-8,7,0,-5
CC[C@@]1(C(=O)OC)N[C@H](CN(C)C(=O)COc2ccccc2)[C@@H]2C(=O)N(Cc3ccccc3)C(=O)[C@@H]21,nt,nt,nt,12,nt,nt
COc1ccc2c(c1OC)C(=O)N1N=C(c3ccc(O)cc3)CC21 (configuration not stated),2,94*,3,6,0,-9
O=C(Nc1cc(F)c(Br)cc1F)c1ccc(Cl)cc1,13,-8,29,-123,-5,26
COC(=O)CNC(c1ccccc1)c1cc(Br)ccc1NC(=O)CCN1CCOCC1 (configuration not stated),18,-10,68*,24,-11,-8
COc1ccc(S(=O)(=O)Nc2cccc3c2O[C@H](CN(C)S(=O)(=O)c2cccs2)[C@@H](C)CN([C@H](C)CO)C3=O)cc1,9,nt,nt,23,-15,nt
Cc1cc(NC(=O)c2cc([N+](=O)[O-])cc([N+](=O)[O-])c2)no1,-3,21,55*,-3,20,-3
COc1ccc(/C=C2\SC(=Nc3ccccc3)NC2=O)cc1,-4,2,9,4,-1,6
O=C(CN1C(=O)NC(CCc2ccccc2)C1=O)Nc1ccccc1C(F)(F)F (configuration not stated),-6,nt,nt,-11,0,nt
S=C1NC[C@H](Cc2ccccc2)N1CCCCC1CCCCC1,136*,-22,3,-25,-11,16
COc1ccc(-c2cc(C3CCN(C(=O)OC(C)(C)C)CC3)[nH]n2)cc1,7,-7,-5,34,-5,4
COc1cccc(N2CCN(c3ccc([N+](=O)[O-])cn3)CC2)c1,1,-1,-25,18,9,0
O=C(NCC(c1cccnc1)N1CCN(c2ccccc2)CC1)c1ccco1 (configuration not stated),nt,4,65*,-18,nt,-15
O=C(Nc1ccc(N2CCCC2)c(Cl)c1)c1ccc2c(c1)OCCO2,nt,-8,59*,-78,61,26
O=C(O)C(Cc1c[nH]c2ccccc12)NS(=O)(=O)c1ccc(Cl)c(C(F)(F)F)c1 (configuration not stated),3,-1,-14,16,-5,5
Cc1cc(C(=O)Nc2ccccc2C(=O)O)ccc1NC(=O)COc1cccc(C)c1C,12,3,-13,0,4,54*
CN(C)CCCNc1ncc(C(F)(F)F)cc1Cl,-16,-1,63*,-12,2,1
SMILES,CSC inhib,Calb FLC,T cruzi repl,Mdm2 MdmX PPI,Beta apoptosis,SKKanGAS inh
Cc1ccc(-n2c(-c3ccc(Br)cc3)c[n+]3c2CCc2ccc4cccnc4c2-3)cc1,64,99*,60*,nt,133*,81*
Cn1c(SCC(=O)N2CCCCCC2)nc2c(c1=O)SCC2,-15,-7,-13,12,-2,1
Cc1ccc(C)c(N2CCN(C(=O)c3ccc4c(c3)c(C)c(C)n4C)CC2)c1,82*,-9,14,32,-5,24
C=CCC[C@@H](Cc1ccc(F)cc1)C(=O)OC[C@H](Cc1c[nH]c2ccccc12)NC(=O)[C@@H](CC=C)CC(=O)N[C@@H](CO)Cc1ccccc1,7,nt,nt,35,1,nt
Cc1ccc(CCNC(=O)CNC(=S)N(Cc2ccccc2)Cc2cccnc2)cc1,-14,13,72*,-6,-11,11
O=c1[nH]c2ccccc2cc1CN(Cc1cccnc1)S(=O)(=O)c1ccc([N+](=O)[O-])cc1,-8,-4,56*,7,nt,0
COc1ccc(Nc2ncnc3sccc23)cc1OC,-4,nt,-7,21,-3,5
O=C(NCc1ccc(Cl)cc1)c1cccc(NC(=O)c2ccccc2)c1,111*,-10,-1,29,11,8
CCC1CCCCN1S(=O)(=O)c1ccc(C(=O)Nc2nnc(C3CC3)o2)cc1 (configuration not stated),26,5,19,43,4,60*
CCOC(=O)c1cc(C#N)c(SCC(=O)OC)[nH]c1=O,9,-25,-10,22,-6,-6
C=CCN(CC=C)Cc1c(O)ccc2c(=O)c(-c3ccccc3)coc12,-9,94*,16,7,3,-6
Cc1ccc(CNC(=O)c2cnccn2)cc1,-10,9,-4,6,-8,-8
COc1cc(OC)cc(-c2c(C#Cc3ccsc3)c3cc(-c4ccc(OC)nc4)ccc3n2C)c1,15,nt,nt,-12,-3,nt
O=C(Nc1nnc(-c2cccnc2)o1)c1cccc(Cl)c1,33,1,-26,15,0,79*
CCOc1cc(/C=N\Nc2ncc(F)c(N3CCOCC3)n2)ccc1Oc1nc(Cl)ncc1F,-1,3,21,38,2,18
Cc1cc(C)nc(SCC(=O)Nc2nc(-c3ccccc3)c(-c3ccccc3)o2)n1,-4,9,15,-1,-5,24
Fc1ccc(CSc2ncnc3sc4c(c23)CCCC4)cc1,29,-2,9,36,1,77*
COc1cc2nc(SCc3ccc(Cl)cc3Cl)n(Cc3cccs3)c(=N)c2cc1OC,46,81*,77*,2,1,4
COc1ccc(S(=O)(=O)N2CCCCC2)cc1NC(=O)c1ccco1,14,-18,9,-5,2,-3
C[C@H](NC(=O)C1CCN(S(=O)(=O)c2ccccc2)CC1)C(=O)NCc1ccco1,-8,5,0,15,-8,-1
